For data set [1], the target named is Coagulation factor X (Homo sapiens, UniProt P00742). Put plainly: Inhibitory activity against coagulation factor X. A digest of the protocol:
(§1)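 Amidolytic enzyme assays with chromogenic substrates for thrombin, trypsin and factor Xa; Ki derived from IC50 by Cheng–Prusoff, or from reaction velocity equations with and without inhibitor using the relevant Km.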

The species named for data set [2] is Homo sapiens. Briefly: Concentration required to double the activated partial thromboplastin time in human plasma. The class given is functional. A digest of the protocol: (§2)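 Standard clotting assays (APTT, PT and TT) run in human plasma; value is the inhibitor concentration required to double each clotting time.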
Data set [3] is filed under the species Homo sapiens. Briefly: Concentration required to double the prothrombin time in human plasma. The class given is functional. Put shortly: as §2
Data set [4] is filed under the species Homo sapiens. Briefly: Concentration required to double the thrombin time in human plasma. The class given is functional. A digest of the protocol:
as §2

The target of data set [5] is Prothrombin (Homo sapiens, UniProt P00734). Put plainly: Inhibitory activity against thrombin. Put shortly:
as §1

The target in data set [6] is T1, Serine protease 1 (Bos taurus, UniProt P00760).
T1 sequence (P00760 whole entry): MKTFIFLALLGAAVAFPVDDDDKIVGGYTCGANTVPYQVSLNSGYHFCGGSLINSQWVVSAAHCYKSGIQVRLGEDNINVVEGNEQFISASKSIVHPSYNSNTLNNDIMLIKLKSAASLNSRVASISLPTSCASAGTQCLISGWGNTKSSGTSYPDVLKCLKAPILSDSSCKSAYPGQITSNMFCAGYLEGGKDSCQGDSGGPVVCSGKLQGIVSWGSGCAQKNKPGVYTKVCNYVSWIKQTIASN
Put plainly: Inhibitory activity against Trypsin; Inactive. A digest of the protocol: as §1

Data set [7] is described as follows: pKa value was determined. It is filed as physicochemical.
Data set [8] concerns the target T1, Serine protease 1. Put plainly: Inhibitory activity against Trypsin. A digest of the protocol:
as §1

Data set [9] deals with T2, Serine protease 1 (Bos taurus) (UniProt P00760).
T2 sequence (whole entry): T1 sequence (P00760 whole entry)
Put plainly: Selectivity for inhibition of thrombin to that of trypsin. Put shortly: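 Selectivity expressed as Ki(trypsin)/Ki(thrombin), with both Ki values from chromogenic-substrate amidolytic assays.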

Data set [10] has as its target T1, Serine protease 1. Briefly: Inhibitory activity was evaluated against Trypsin; Inactive. Put shortly:
as §1

Each structure is given as a SMILES string.

Chain of Coagulation factor X (P00742 41-179 limits assumed): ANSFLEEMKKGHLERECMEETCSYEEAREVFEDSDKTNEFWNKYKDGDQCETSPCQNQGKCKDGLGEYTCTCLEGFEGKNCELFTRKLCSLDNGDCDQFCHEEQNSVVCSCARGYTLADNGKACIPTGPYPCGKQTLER
Chain of Coagulation factor X (P00742 235-488 limits assumed): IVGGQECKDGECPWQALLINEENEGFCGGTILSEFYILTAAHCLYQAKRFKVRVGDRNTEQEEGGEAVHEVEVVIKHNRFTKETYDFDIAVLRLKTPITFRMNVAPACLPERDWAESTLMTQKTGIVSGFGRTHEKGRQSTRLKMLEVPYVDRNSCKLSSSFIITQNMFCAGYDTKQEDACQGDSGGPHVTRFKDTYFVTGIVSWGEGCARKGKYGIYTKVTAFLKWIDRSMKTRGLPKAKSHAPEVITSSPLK

As for `Cc1ccc(NS(=O)(=O)Cc2ccccc2)c(=O)n1CC(=O)NCC1CCc2nc(N)ncc2C1` (stereo unspecified), the Ki in data set [1] was 87.3 µM; in data set [5], 6.9 µM; in [6] it was 640 µM. Moreover, the results for the Concentration in [2], in [3] and in [4] were 219 µM, greater than 400 µM and 84 µM, respectively.
As for `Cc1ccc(NS(=O)(=O)Cc2ccccc2)c(=O)n1CC(=O)NCC1CCc2nc(N)sc2C1` (stereo unspecified), the values for the Ki in data set [1] and in data set [5] were 106 µM and 2.5 µM, respectively. Further, the Concentration in data set [2] came to 121 µM; in data set [3], 334 µM; in data set [4], 44 µM.
In [7], `Cc1ccc(NS(=O)(=O)Cc2ccccc2)c(=O)n1CC(=O)NC1CCc2nn(C)cc2C1` (stereo unspecified) had a pKa of 3.2. For the same compound, the Ki in [1] stood at 90.2 µM; in data set [8] it was 807 µM. Also, the Concentration in data set [2] is greater than 200 µM; in [3], greater than 400 µM; in [4] it was 375 µM. Besides, in data set [9], the Selectivity turned out to be 32.
In the case of `Cc1ccc(NS(=O)(=O)Cc2ccccc2)c(=O)n1CC(=O)NCc1ccc2[nH]ncc2c1`, the affinity in [5] corresponds to a Ki of 0.0087 µM.
The compound `Cc1ccc(NS(=O)(=O)Cc2ccccc2)c(=O)n1CC(=O)NC1CCc2nc(N)sc2C1` (stereo unspecified) returned a pKa in [7] of 6.1.
In turn, `Cc1ccc(NS(=O)(=O)Cc2ccccc2)c(=O)n1CC(=O)NCC1CCc2nn(C)cc2C1` (stereo unspecified) displayed a pKa in [7] of 3.6. Also, the Ki turned out to be 95 µM in data set [1], 11.8 µM in data set [5] and 557 µM in data set [8]. For the same compound, the Concentration in data set [2] is 318 µM; in data set [3], greater than 400 µM; in data set [4], 105 µM. In data set [9], this compound returned a Selectivity of 47.
Take `Cc1ccc(NS(=O)(=O)Cc2ccccc2)c(=O)n1CC(=O)NC1CCc2n[nH]cc2C1` (stereo unspecified): the pKa in data set [7] was 3.7. Affinity in [1] was put at a Ki of 99 µM. The Concentration in [2] was 272 µM; in data set [3] it was greater than 400 µM; in [4] it was 105 µM. This compound also displayed a Selectivity in data set [9] of 93.
In data set [7], `Cc1ccc(NS(=O)(=O)Cc2ccccc2)c(=O)n1CC(=O)NCC1CCc2n[nH]cc2C1` (stereo unspecified) had a pKa of 4. Besides, the Ki in [1] is 103 µM; in data set [5] it was 0.17 µM; in data set [10] it was “Not Active”. The Concentration amounted to 20.5 µM in data set [2], 30.6 µM in data set [3] and 5.2 µM in [4].

Usually Ki stands for the equilibrium dissociation constant of an inhibitor or competing ligand from its target. The low end stands for higher affinity, the high end for lower affinity. The pKa is the negative logarithm of the acid dissociation constant. High values mean a group that holds its proton tightly, low ones a group that gives up its proton readily.
